Results published in ChEMBL document CHEMBL4477177, “Antituberculosis Activity of a Naturally Occurring Flavonoid, Isorhamnetin” (J Nat Prod, 2016).
Values after ≈ are worked out from the molar mass of the structure shown. Active and inactive are the calls of the source. No cut-off for these calls is given here.

What was measured:
[1] = test system: Mycobacterium tuberculosis; test: Antitubercular activity against Mycobacterium tuberculosis H37Rv P887 incubated for 1 to 9 days by inverted microscopic analysis; assay type: functional
How it was run: (§1)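 Bacteria immobilised in 0.5% agarose within microfluidic channels of a 96-well chip. Compound (0–632 μM; rifampicin 0–19.4 μM) supplied in Middlebrook 7H9 with 10% OADC and allowed to diffuse in. Incubated at 37 °C; channel boundary imaged by inverted microscopy (40×) at 1, 3, 5, 7 and 9 days. MIC90 taken as lowest concentration giving 90% growth inhibition. Triplicate.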

[2] = test system: Mycobacterium tuberculosis; test: Antitubercular activity against MDR Mycobacterium tuberculosis X23 incubated for 1 to 9 days by inverted microscopic analysis; assay type: functional
[3] = test system: Mycobacterium tuberculosis; test: Antitubercular activity against XDR Mycobacterium tuberculosis X24 incubated for 1 to 9 days by inverted microscopic analysis; assay type: functional; how it was run: as §1
[4] = test system: Mycobacterium tuberculosis; test: Antitubercular activity against XDR Mycobacterium tuberculosis X59 incubated for 1 to 9 days by inverted microscopic analysis; assay type: functional; how it was run: as §1
[5] = Cytotoxicity against human HaCaT cells assessed as cell survival rate at 16 uM after 24 hrs by MTT assay; assay type: cell-based; details: read-out: Survival
How it was run: (§2)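 Cells treated for 24 h with test agent (0–400 μM) or rifampicin (0–16 μM), then MTT assay. Survival taken as A570 of treated cells over A570 of untreated cells, as a percentage. Average of triplicates from three independent experiments.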

[6] = Cytotoxicity against mouse NIH/3T3 cells assessed as cell survival rate at 16 uM after 24 hrs by MTT assay; assay type: cell-based, NIH3T3; details: read-out: Survival; how it was run: as §2
[7] = Cytotoxicity against human MRC5 cells assessed as cell survival rate at 16 uM after 24 hrs by MTT assay; assay type: cell-based; details: read-out: Survival; how it was run: as §2

For CO[C@H]1/C=C/O[C@@]2(C)Oc3c(C)c(O)c4c(O)c(c(/C=N/N5CCN(C)CC5)c(O)c4c3C2=O)NC(=O)/C(C)=C\C=C\[C@H](C)[C@H](O)[C@@H](C)[C@@H](O)[C@@H](C)[C@H](OC(C)=O)[C@@H]1C [RIFAMPIN], the MIC90 [1] was 0.61 µM (≈ 0.502 µg/mL), the MIC90 [2] was “inactive” and the MIC90 [3] was “inactive”. The MIC90 [4] was “inactive”, the viability at 24 h, 16 µM [5] was 55% and the viability at 24 h, 16 µM [6] was 62%. For the same molecule, the viability at 24 h, 16 µM [7] was 53%.
